In data set [1] the test system is microRNA 21. The experiment in a line: Inhibition of miR-21 RNA (unknown origin) in HeLa cells harboring luciferase gene assessed as increase in luminescence at 10 uM after 48 hrs by Bright-glo luciferase assay relative to DMSO. Type of data set: cell-based. The method, boiled down: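 HeLa-miR21-Luc stable reporter cells treated at 10 µM for 48 h. Luminescence normalized to cell viability and expressed as fold change over DMSO control. Mean ± SD of at least three independent experiments.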

Another data set deals with HEK293. The experiment in a line: Antiproliferative activity against human HEK293 cells cell viability after 72 hrs by XTT assay. Particulars: hek293, 72 h. Type of data set: cell-based. The method, boiled down: (§1)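 Cells treated with a serial dilution of compound for 72 h; viability read by XTT assay.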
For orientation: Tetrazolium dyes change colour on reduction, which living cells bring about.

Data set [2] relates to HeLa. The experiment in a line: Induction of apoptosis in human HeLa cells assessed as increase in caspase 3/7 activity at 50 uM after 24 hrs by caspase3/7 activity assay relative to control. The class given is functional. In short, it runs like this:
(§2)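 HeLa cells treated for 24 h, then caspase-3/7 activity assay.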

In data set [3] the test system is microRNA 21. The experiment in a line: Inhibition of miR-21 RNA in human SKOV3 cells assessed as reduction in matured miR-21 RNA at 10 uM after 48 hrs by RT-qPCR analysis relative to control. On the technique in general: In qPCR the cycle at which signal appears reflects the starting amount.
Data set [4] deals with Luciferin 4-monooxygenase (Photinus pyralis) (UniProt P08659). The experiment in a line: Inhibition of recombinant firefly luciferase activity assessed as reduction in luminescence at 10 uM by Bright-glo luciferase assay relative to control.
Data set [5] has as its system HeLa. The experiment in a line: Antiproliferative activity against human HeLa cells cell viability after 72 hrs by XTT assay. The class given is functional, cell-based. The method, boiled down: as §1
The test system of data set [6] is HeLa. The experiment in a line: Anticlonogenic activity against human HeLa cells assessed as reduction in colony formation after 2 weeks by crystal violet staining based microscopic method. The class given is functional, cell-based. The conditions noted are these: 336 h. The method, boiled down: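 HeLa cells suspended in low-melt agarose and exposed to a dilution series of compound for two weeks at 37 °C, then imaged.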

For data set [7], the system named is microRNA 21. The experiment in a line: Inhibition of pri-miR-21 RNA in human HeLa cells assessed as decrease in pri-miR-21 RNA level at 10 uM after 48 hrs by RT-qPCR method relative to control. Type of data set: cell-based. The method, boiled down:
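HeLa cells treated at 10 µM for 48 h; primary miR-21 levels measured by RT-qPCR.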

The subject of data set [8] is HeLa. The experiment in a line: Induction of apoptosis in human HeLa cells assessed as increase in caspase 3/7 activity at 10 uM after 24 hrs by caspase3/7 activity assay. The class given is functional. The method, boiled down:
as §2

For data set [9], the system named is microRNA 21. The experiment in a line: Inhibition of miR-21 RNA promoter (unknown origin) in HeLa cells expressing pGL4-miR21p assessed as decrease in miR-21 RNA promoter activity at 10 uM preincubated for 48 hrs followed by pGL4-miR21p transfection after 24 hrs by Bright-glo luciferase assay relative to DMSO. Type of data set: cell-based.
For data set [10], the target named is microRNA 21. The experiment in a line: Inhibition of miR-21 RNA (unknown origin) in HeLa cells harboring luciferase gene after 48 hrs by Bright-glo luciferase assay. The class given is cell-based. The method, boiled down: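 HeLa-miR21-Luc stable reporter cells treated across a concentration range, then Bright-Glo assay. Luciferase signal normalized first to cell viability, then to DMSO. Three independent experiments; EC50 from nonlinear regression fit.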

In data set [11] the test system is microRNA 122. The experiment in a line: Inhibition of miR-122 RNA (unknown origin) in HuH7 cells harboring luciferase gene assessed as reduction in luminescence at 10 uM after 48 hrs by dual luciferase assay relative to control. The class given is cell-based. In short, it runs like this: (§3)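 Huh7-miR122 stable reporter cells treated at 10 µM for 48 h; known miR-122 inhibitor as positive control. Dual luciferase assay; Renilla signal normalized to firefly, then to DMSO. Three independent experiments, mean ± SD; unpaired t-test.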

The subject of data set [12] is HeLa. The experiment in a line: Effect on non-miRNA pathway in human HeLa cells harboring psi-check empty vector assessed as increase in luminescence at 10 uM after 48 hrs by dual luciferase assay relative to control. Type of data set: functional. The method, boiled down:
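HeLa cells transfected with psiCHECK-empty reporter (sequence not targeted by any known miRNA), then treated at 10 µM for 48 h. Dual luciferase assay; firefly signal normalized to Renilla, then to DMSO. Three independent experiments, mean ± SD; unpaired t-test.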

Data set [13] relates to microRNA 21. The experiment in a line: Binding affinity to pre-miR-21 RNA (unknown origin) assessed as melting temperature by UV spectroscopic analysis (reference value: 56 degC). Type of data set: nucleic-acid assay.
The test system of data set [14] is microRNA 21. The experiment in a line: Inhibition of miR-21 RNA in human HeLa cells assessed as reduction in matured miR-21 RNA at 10 uM after 48 hrs by RT-qPCR analysis relative to control.
Data set [15] concerns microRNA 21. The experiment in a line: Inhibition of miR-21 RNA in human A549 cells assessed as reduction in matured miR-21 RNA at 10 uM after 48 hrs by RT-qPCR analysis relative to control.
The subject of data set [16] is microRNA 122. The experiment in a line: Inhibition of miR-122 RNA (unknown origin) in HuH7 cells harboring luciferase gene assessed as increase in luminescence at 10 uM after 48 hrs by dual luciferase assay relative to control. Type of data set: cell-based. The method, boiled down:
as §3

Data set [17] deals with Luciferin 4-monooxygenase (Photinus pyralis) (UniProt P08659). The experiment in a line: Inhibition of recombinant firefly luciferase activity assessed as reduction in luminescence at 10 uM by Bright-glo luciferase assay.

Active and inactive are the calls of the source. No cut-off for these calls is given here.

Sequence of Luciferin 4-monooxygenase (Photinus pyralis) (P08659 whole entry): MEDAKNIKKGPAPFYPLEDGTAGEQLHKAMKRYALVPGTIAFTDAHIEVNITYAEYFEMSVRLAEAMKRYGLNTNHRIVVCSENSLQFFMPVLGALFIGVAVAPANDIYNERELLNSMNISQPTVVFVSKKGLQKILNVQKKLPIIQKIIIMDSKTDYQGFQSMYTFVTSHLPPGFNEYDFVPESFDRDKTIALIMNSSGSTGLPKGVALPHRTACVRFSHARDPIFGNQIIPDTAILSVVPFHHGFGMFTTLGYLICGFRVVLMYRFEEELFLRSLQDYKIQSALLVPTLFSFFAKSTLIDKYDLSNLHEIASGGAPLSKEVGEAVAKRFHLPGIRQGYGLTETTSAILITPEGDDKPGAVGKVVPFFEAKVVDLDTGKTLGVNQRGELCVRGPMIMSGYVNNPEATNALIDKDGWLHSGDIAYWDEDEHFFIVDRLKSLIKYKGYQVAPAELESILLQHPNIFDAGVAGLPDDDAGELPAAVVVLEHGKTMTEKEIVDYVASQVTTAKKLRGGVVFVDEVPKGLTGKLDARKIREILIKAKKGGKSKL

For the compound `N#Cc1ccc(OCC(=O)Nc2ccc(-c3nc4cc(Cl)ccc4o3)cc2)cc1`, the fold change (FC) with microRNA 21 [1] was 2.08.
For the compound `O=C(COc1ccccc1)Nc1ccc(-c2nc3ccccc3s2)cc1`, the fold change (FC) with microRNA 21 [1] turned out to be 1.68.
On the same count and under the same terms, for `O=C(COc1ccccc1I)Nc1ccc(-c2nc3ccccc3s2)cc1` the value was 1.55.
For `COc1ccc(OCC(=O)Nc2ccc(-c3nc4cc(Cl)ccc4o3)cc2)cc1`, the Activity result in the data set with HEK293 was “Non-Toxic”; with HeLa [8], 50%. Further, the “fold change (FC)” value with HeLa [2] was found to be 2; in the data set on microRNA 21 [1] it was 4.87; with microRNA 122 [11], 0.2. For the same compound, the inhibition (as a rule, the drop in the measured response relative to a control, in per cent) with microRNA 21 [3] is 31%; with microRNA 21 [7], 79%; in the data set on microRNA 21 [9] it was 78%; in the data set with microRNA 21 [10] it was “Dose-dependent effect”; in the data set on microRNA 21 [14] it was 57%; in the data set on microRNA 21 [15], 33%. In data set [4], the inhibition entry is “inactive”. In addition, in the data set with HeLa [5], the IC50 (commonly the concentration that gives 50% inhibition) was over 50 µM. Besides, the figures for the EC50 in the data set with HeLa [6] and on microRNA 21 [10] were 7.3 µM and 6.7 µM, respectively. In addition, the result in the data set with HeLa [12] was inactive. For the same compound, the Tm in the data set with microRNA 21 [13] was found to be 56.2 °C.
For `O=S(=O)(c1ccc2c(c1)CCCN2)N1CCC[C@H]2CCCC[C@@H]21`, the fold change (FC) in the data set with microRNA 122 [16] was over 3.5.
As for `C#CCN(C(=O)COc1ccc(OC)cc1)c1ccc(-c2nc3cc(Cl)ccc3o2)cc1`, the fold change (FC) with microRNA 21 [1] was 1.61.
Same read-out and setting: under `COc1ccc(SCC(=O)Nc2ccc(-c3nc4cc(Cl)ccc4o3)cc2)cc1` stands 2.64; under `COc1ccc(OC(=O)Nc2ccc(-c3nc4cc(Cl)ccc4o3)cc2)cc1`, 3.48; under `O=C(COc1ccccc1)Nc1ccc(-c2nc3ccc(Cl)cc3o2)cc1`, 2.65.
For the compound `COc1ccc(OCC(=O)Nc2ccc(-c3nc4cc(Cl)ccc4[nH]3)cc2)cc1`, the fold change (FC) in the data set with microRNA 21 [1] was 1.6.
`COc1ccc(OCC(=O)Nc2cccc(-c3nc4cc(Cl)ccc4o3)c2)cc1`: the fold change (FC) with microRNA 21 [1] came out at 3.19.
Turning to `COc1cccc(OCC(=O)Nc2ccc(-c3nc4cc(Cl)ccc4o3)cc2)c1`, the figures for the fold change (FC) with microRNA 21 [1] and with HeLa [12] were 5.37 and 1.5 - 1.8, respectively. The values for the inhibition (in [4]; with microRNA 21 [10]) were 44% and “Dose-dependent effect”, respectively. The EC50 (in general, the midpoint of the concentration-response curve) on microRNA 21 [10] turned out to be 4.7 µM.
Regarding `COc1ccc(OCC(=O)Nc2nc3ccc(-c4nc5cc(Cl)ccc5o4)cc3s2)cc1`, in the data set on microRNA 21 [1], the fold change (FC) was 0.03.
Same read-out and setting: under `O=C(COc1ccccc1)Nc1ccc(-c2nc3cc(Cl)ccc3o2)cc1` stands 2.87; under `O=C(COc1ccc(F)cc1)Nc1ccc(-c2nc3cc(Cl)ccc3o2)cc1`, 2.86; under `O=C(COc1ccccc1)Nc1cccc(-c2nc3ccccc3o2)c1`, 1.75.
The same measure, in the same setting: under `COc1ccc(OCC(=O)N(C)c2ccc(-c3nc4cc(Cl)ccc4o3)cc2)cc1` stands 0.88; under `O=C(COc1ccccc1)Nc1ccc(-c2nc3cc(F)ccc3o2)cc1`, 1.58; under `COc1ccc(OCC(=O)Nc2cccc(-c3nc4ccccc4o3)c2)cc1`, 4.73.
For the compound `COc1ccc(OCC(=O)Nc2ccc(-c3nc4ccccc4o3)cc2)cc1`, the fold change (FC) in the data set with microRNA 21 [1] turned out to be 0.27.
The same measure, in the same setting: for `Cc1cc(OCC(=O)Nc2ccc(-c3nc4cc(Cl)ccc4o3)cc2)ccc1C(C)C` the value was 2.23; for `O=C(COc1ccccc1)Nc1ccc(-c2nc3ccccc3o2)cc1`, 1.47; for `O=C(COc1ccccc1)Nc1ccc(-c2nc3cc(Cl)ccc3[nH]2)cc1`, 0.41.
On the same count and under the same terms, for `O=C(COc1ccc(-c2ccccc2)cc1)Nc1ccc(-c2nc3cc(Cl)ccc3o2)cc1` the value was 2.64.
For the compound `COc1ccc(NCC(=O)Nc2ccc(-c3nc4cc(Cl)ccc4o3)cc2)cc1`, the fold change (FC) in the data set with microRNA 21 [1] stood at 0.14.
Turning to `O=C(O)c1cccc(-c2noc(-c3ccccc3F)n2)c1` [ATALUREN], in data set [17], the inhibition is 94%. Besides, the “fold change (FC)” value with HeLa [12] is recorded as 1.5 - 1.8.
On to `COc1ccc(OCC(=O)Nc2ccc(-c3nc4cc(F)ccc4o3)cc2)cc1`, for which the fold change (FC) in the data set on microRNA 21 [1] worked out at 2.14.
`O=C(COc1ccc([N+](=O)[O-])cc1)Nc1ccc(-c2nc3cc(Cl)ccc3o2)cc1`: the fold change (FC) in the data set with microRNA 21 [1] turned out to be 3.58.
For `COc1ccc(OCC(=O)Nc2ccc(-c3nc4cc(Br)ccc4o3)cc2)cc1`, the fold change (FC) was 6.19 in the data set with microRNA 21 [1] and 1.5 - 1.8 in the data set with HeLa [12]. Also, the inhibition was 38% in data set [4] and “Dose-dependent effect” with microRNA 21 [10]. For the same compound, the EC50 at microRNA 21 [10] is 6.4 µM.
For `O=C(COc1ccccc1)Nc1ccc2cc(-c3nc4cc(Cl)ccc4o3)ccc2c1`, the fold change (FC) with microRNA 21 [1] was determined as 1.3.
The same measure, in the same setting: under `COc1ccc(OCC(=O)Nc2ccc(-c3nc4ccccc4s3)cc2)cc1` stands 1.56; under `O=C(COc1ccccc1I)Nc1ccc(-c2nc3ccccc3o2)cc1`, 1.53.
`COc1ccc(OCC(=O)Nc2ccc(-c3nc4cc(-c5ccccc5)ccc4o3)cc2)cc1`: the fold change (FC) in the data set on microRNA 21 [1] was 7.87; in the data set on HeLa [12], 1.5 - 1.8. Moreover, the inhibition was 27% in [4] and “Dose-dependent effect” with microRNA 21 [10]. The compound also gave an EC50 on microRNA 21 [10] of 3.5 µM.
With `COc1ccc(OCC(=O)Nc2ccc(-c3nc4ccc(Cl)cc4o3)cc2)cc1`, in the data set on microRNA 21 [1], the fold change (FC) stood at 3.32.
As to `O=C(Nc1ccc(-c2nc3cc(Cl)ccc3o2)cc1)Oc1ccccc1`, the fold change (FC) in the data set with microRNA 21 [1] was 3.86.
Consider `O=C(COc1ccccc1)Nc1cccc(-c2nc3cc(Cl)ccc3o2)c1`, for which the fold change (FC) in the data set with microRNA 21 [1] stood at 2.14.
The same measure, in the same setting: under `COc1ccc(OCC(=O)Nc2ccc(-c3nc4ncccc4o3)cc2)cc1` stands 2.25.

For the origin of these results see ChEMBL document CHEMBL4385631, “Small molecule inhibition of microRNA-21 expression reduces cell viability and microtumor formation” (Bioorg Med Chem, 2019).
